# Measured values: ChEMBL document CHEMBL4480463, “Quassinoids from Picrasma quassioides and Their Neuroprotective Effects” (2019)
# Activity calls are given as the source filed them. The rule behind the calls is not given here.
# Columns and labels:
# SH-SY5Y [1] = test: Neuroprotective activity against H2O2-induced cytotoxicity in human SH-SY5Y cells at 25 to 100 uM preincubated for 1 hr followed by H2O2-stimulation and measured after 4 hrs by MTT assay; assay type: functional, cell-based
# Method in brief: (§1)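 SH-SY5Y cells preincubated with compound (25, 50 or 100 μM) for 1 h, then exposed to 300 μM H2O2 for 4 h. Viability read by MTT assay. Trolox served as positive control.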
# SH-SY5Y [2] = test: Inhibition of H2O2-induced apoptosis in human SH-SY5Y cells assessed as late apoptotic cells at 25 uM preincubated for 1 hr followed by H2O2-stimulation and measured after 4 hrs by Annexin V-FITC/propidium iodide staining-based flow cytometric analysis (reference value: 24.9%); assay type: functional; parameters: scale not given: the % may be the effect or the level left
# SH-SY5Y [3] = test: Inhibition of H2O2-induced apoptosis in human SH-SY5Y cells assessed as viable cells at 25 uM preincubated for 1 hr followed by H2O2-stimulation and measured after 4 hrs by Annexin V-FITC/propidium iodide staining-based flow cytometric analysis (reference value: 50.7%); assay type: functional; conditions: read-out: Activity
# SH-SY5Y [4] = test: Inhibition of H2O2-induced apoptosis in human SH-SY5Y cells assessed as decrease in caspase-3 activity at 25 uM; assay type: functional, cell-based
# Method in brief: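 SH-SY5Y cells exposed to H2O2 with or without test compound; caspase-3 activity in the cells quantified with a commercial caspase-3 activity assay kit; data given as means ± SDs.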
# SH-SY5Y [5] = test: Inhibition of H2O2-induced apoptosis in human SH-SY5Y cells assessed as early apoptotic cells at 25 uM preincubated for 1 hr followed by H2O2-stimulation and measured after 4 hrs by Annexin V-FITC/propidium iodide staining-based flow cytometric analysis (reference value: 2.25%); assay type: functional; parameters: scale not given: the % may be the effect or the level left
# SH-SY5Y [6] = test: Inhibition of H2O2-induced apoptosis in human SH-SY5Y cells assessed as necrotic cells at 25 uM preincubated for 1 hr followed by H2O2-stimulation and measured after 4 hrs by Annexin V-FITC/propidium iodide staining-based flow cytometric analysis (reference value: 22.2%); assay type: functional; parameters: scale not given: the % may be the effect or the level left
# SH-SY5Y [7] = test: Neuroprotective activity against H2O2-induced cytotoxicity in human SH-SY5Y cells at 25 uM preincubated for 1 hr followed by H2O2-stimulation and measured after 4 hrs by MTT assay; assay type: functional, cell-based; method in brief: as §1
structure (smiles),measurement,setting,value
COC1=C[C@@H](C)[C@@H]2C[C@H]3O[C@@H](O[C@@H]4O[C@H](CO)[C@@H](O)[C@H](O)[C@H]4O)C[C@H]4[C@](C)(O)[C@H](OC)[C@@H](O)[C@H]([C@@]2(C)C1=O)[C@@]34C,Activity,SH-SY5Y [1],Active
COC1=C[C@@H](C)[C@@H]2C[C@H]3OC(=O)C=C4[C@@H](C)[C@@H]5OCO[C@H]5[C@@H]([C@]43C)[C@@]2(C)C1=O,Activity,SH-SY5Y [1],inactive
COC1=C[C@@H](C)[C@@H]2C[C@H]3OC(=O)C[C@H]4[C@](C)(O)[C@@H]5OCO[C@H]5[C@H]([C@@]2(C)C1=O)[C@@]34C,Activity,SH-SY5Y [1],Active
COC1=C[C@@H](C)[C@@H]2C[C@H]3OC(=O)C[C@H]4[C@@H](C)[C@H](OC)[C@@H](OC(=O)c5cc(OC)c6c(c5)OCO6)[C@H]([C@@]2(C)C1=O)[C@@]34C,Activity,SH-SY5Y [2],10.1%
same,viability at 25 µM,SH-SY5Y [3],79.8%
same,Activity,SH-SY5Y [4],Active
same,Activity,SH-SY5Y [5],2.2%
same,Activity,SH-SY5Y [6],7.89%
same,Activity,SH-SY5Y [7],Active
COC1=C[C@@H](C)[C@@H]2C[C@H]3OC(=O)C[C@H]4C(C)=C(OC)C(=O)[C@H]([C@@]2(C)C1=O)[C@@]34C [QUASSIN],Activity,SH-SY5Y [2],13.7%
same,viability at 25 µM,SH-SY5Y [3],73.1%
same,Activity,SH-SY5Y [5],2.45%
same,Activity,SH-SY5Y [6],10.7%
same,Activity,SH-SY5Y [7],Active
COC1=C[C@@H](C)[C@@H]2C[C@H]3OC(=O)C[C@H]4[C@@H](C)[C@H](O)C(=O)[C@H]([C@@]2(C)C1=O)[C@@]34C,Activity,SH-SY5Y [1],inactive
COC1=C[C@@H](C)[C@@H]2C[C@H]3OC(=O)C[C@H]4C(CO)=C(OC)C(=O)[C@H]([C@@]2(C)C1=O)[C@@]34C,Activity,SH-SY5Y [2],13%
same,viability at 25 µM,SH-SY5Y [3],76.8%
same,Activity,SH-SY5Y [5],2.96%
same,Activity,SH-SY5Y [6],7.31%
same,Activity,SH-SY5Y [7],Active
COC1=C[C@@H](C)[C@@H]2C[C@H]3OC(=O)C[C@@]4(O)C(C)=C(OC)C(=O)[C@H]([C@@]2(C)C1=O)[C@@]34C,Activity,SH-SY5Y [2],13.4%
same,viability at 25 µM,SH-SY5Y [3],72.1%
same,Activity,SH-SY5Y [5],3.18%
same,Activity,SH-SY5Y [6],11.3%
same,Activity,SH-SY5Y [7],Active
COC1=C[C@@H](C)[C@@H]2C[C@H]3OC(=O)C[C@H]4[C@@H](C)[C@@H]5OCO[C@H]5[C@H]([C@@]2(C)C1=O)[C@@]34C,Activity,SH-SY5Y [1],Active
COC1=C[C@@H](C)[C@@H]2C[C@H]3OC(=O)C=C4C(C)=C(OC)C(=O)[C@@H]([C@]43C)[C@@]2(C)C1=O,Activity,SH-SY5Y [1],Active
COC1=C[C@@H](C)[C@@H]2C[C@H]3O[C@@H](O[C@@H]4O[C@H](CO)[C@@H](O)[C@H](O)[C@H]4O)C[C@H]4C(C)=C(OC)C(=O)[C@H]([C@@]2(C)C1=O)[C@@]34C [PICRASINOSIDE B],Activity,SH-SY5Y [2],8.55%
same,viability at 25 µM,SH-SY5Y [3],82.2%
same,Activity,SH-SY5Y [4],Active
same,Activity,SH-SY5Y [5],1.86%
same,Activity,SH-SY5Y [6],7.43%
same,Activity,SH-SY5Y [7],Active
COC1=C[C@@H](C)[C@@H]2C[C@H]3O[C@@H](O[C@@H]4O[C@H](CO)[C@@H](O)[C@H](O)[C@H]4O)C[C@@H]4[C@@]3(C)[C@H]([C@H](O)C(=O)[C@@]4(C)O)[C@@]2(C)C1=O,Activity,SH-SY5Y [1],inactive
COC1=C[C@@H](C)[C@@H]2C[C@H]3O[C@@H](O[C@@H]4O[C@H](CO)[C@@H](O)[C@H](O)[C@H]4O)C[C@@H]4[C@@]3(C)[C@H]([C@H](O)C(=O)[C@@]4(C)OC(C)=O)[C@@]2(C)C1=O,Activity,SH-SY5Y [1],inactive
COC1=C(C)[C@@H]2CC(=O)O[C@@H]3C[C@H]4[C@H](C)C[C@H](O)C(=O)[C@]4(C)[C@@H](C1=O)[C@@]32C,Activity,SH-SY5Y [1],Active
COC1=C[C@@H](C)[C@@H]2C[C@H]3OC(=O)C[C@H]4[C@](C)(O)[C@@H](O)C(=O)[C@H]([C@@]2(C)C1=O)[C@@]34C,Activity,SH-SY5Y [1],inactive
COC1=C[C@@H](C)[C@@H]2C[C@H]3O[C@@H](O[C@@H]4O[C@H](CO)[C@@H](O)[C@H](O)[C@H]4O)C[C@H]4[C@@H](C)[C@H](OC)[C@@H](O)[C@H]([C@@]2(C)C1=O)[C@@]34C,Activity,SH-SY5Y [1],Active
COC1=C[C@@H](C)[C@@H]2C[C@H]3OC(=O)C[C@H]4[C@@H](C)[C@@H](O)C(=O)[C@H]([C@@]2(C)C1=O)[C@@]34C,Activity,SH-SY5Y [1],inactive
COC1=C[C@@H](C)[C@@H]2C[C@H]3OC(=O)C[C@H]4[C@](C)(O)[C@H](OC)[C@@H](O)[C@H]([C@@]2(C)C1=O)[C@@]34C,Activity,SH-SY5Y [1],Active
COC1=C[C@@H](C)[C@@H]2C[C@H]3OC(=O)C[C@@]4(O)[C@@H](C)[C@H](OC)[C@@H](O)[C@H]([C@@]2(C)C1=O)[C@@]34C,Activity,SH-SY5Y [1],Active
